Measured values of several laboratories.
Protocols differ between the studies behind these lines.
Cell line: A549
Read-out: cell growth or viability

Structure (SMILES)	technique	time	IC50
C/C(=N\NC(=O)/N=C(\C)c1c(O)c2ccccc2oc1=O)c1c(O)c2ccccc2oc1=O	MTT	48 h	20.8 µM
CCCCn1cnc2ccc(-c3ccc4sc(NC(=O)Nc5ccc(F)cc5)nc4c3)cc2c1=O	MTT	72 h	1.27 µM
Fc1ccc(NC(=S)N/N=C/c2cccc3cc4ccccc4nc23)cc1	MTT	48 h	> 50 µM
O=C(Cn1cc(COc2ncnc3[nH]cnc23)nn1)Nc1ccc(O)cc1	MTT		26 µM
CCCCn1cnc2ccc(-c3ccc(NC(=O)Nc4ccc(Cl)cc4)nc3)cc2c1=O	CCK-8	72 h	> 10 µM
CC(=NNC(=O)c1cc(-c2ccccc2)n(-c2ccc(S(N)(=O)=O)cc2)n1)c1ccc(Br)cc1	fluorescence	48 h	25.9 µM
COc1cccc(NC(=S)N/N=C/c2cccc3cc4ccccc4nc23)c1	MTT	48 h	> 50 µM
COc1ccc(NC(=O)Nc2nc3cc(-c4ccc5ncn(Cc6ccccc6)c(=O)c5c4)ccc3s2)cc1	MTT	72 h	2.75 µM
COC(=O)c1cc(C(C)=NNc2nc(-c3ccc4c(c3)OCCCO4)cs2)ccc1O	MTT	96 h	180 µM
C/C(=N\C(=O)/N=C(\C)c1c(O)c2ccccc2oc1=O)c1c(O)c2ccccc2oc1=O	MTT	48 h	19.7 µM
COc1cccc(NC(=O)Nc2nc3cc(-c4ccc5ncn(CCN6CCOCC6)c(=O)c5c4)ccc3s2)c1	MTT	72 h	1.14 µM
OC1CCN(c2ccc(/C=N/NC(=S)Nc3cccc(Cl)c3Cl)cc2)CC1	MTT	24 h	0.58 µM
CC(C)[C@@H]1NC(=O)[C@@H](CCCCN)NC(=O)[C@H]([C@@H](C)O)NC(=O)[C@@H](CCCN)NC(=O)[C@H](Cc2ccccc2)NC(=O)[C@@H](Cc2ccccc2)NC1=O	ATP luminescence	72 h	> 100 µM
CC(C)Cc1ccc([C@H](C)C(=O)O)cc1	SRB	72 h	349 µM
COc1cc([C@@H]2c3cc4c(cc3[C@@H](O[C@@H]3O[C@@H]5CO[C@@H](C)O[C@H]5[C@H](O)[C@H]3O)[C@H]3COC(=O)[C@H]23)OCO4)cc(OC)c1O	SRB	72 h	0.3 µM
O=C(Nc1ccc(F)cc1)Nc1nc2cc(-c3ccc4ncn(CC5CC5)c(=O)c4c3)ccc2s1	MTT	72 h	2.48 µM
CCCCn1cnc2ccc(-c3ccc(NC(=O)NC(C)(C)C)nc3)cc2c1=O	CCK-8	72 h	> 10 µM
COc1cccc(CNc2ccc(C(=O)O)cc2)c1	resazurin	72 h	> 100 µM
C/C(=N\C1CCCCC1/N=C(\C)c1c(O)c2ccccc2oc1=O)c1c(O)c2ccccc2oc1=O (centres unmarked)	MTT	48 h	6.56 µM
O=c1[nH]cc(F)c(=O)[nH]1	MTT	48 h	11.8 µM
NS(=O)(=O)c1ccc(-n2nc(C(=O)NN=Cc3ccccc3O)cc2-c2ccccc2)cc1	fluorescence	48 h	9.25 µM
O=C(O)c1ccc(NCc2ccccc2)cc1	resazurin	72 h	> 100 µM
CN1CCC(NC2CCc3[nH]c4c(C(N)=O)ccc(-c5ccccc5Cl)c4c3C2)CC1 (centres unmarked)		96 h	0.0301 µM
NNc1nc2c(Cl)cc(Cl)cc2c(=O)n1-c1ccccc1	MTT	48 h	> 200 µM
Cc1cc(C)cc(NC(=O)Nc2nc3cc(-c4ccc5ncn(Cc6ccccc6)c(=O)c5c4)ccc3s2)c1	MTT	72 h	> 20 µM

Structure (SMILES)	technique	time	IC50
CCCCC(=O)Nc1ccc(-c2ccc3ncn(CCF)c(=O)c3c2)cn1	CCK-8	72 h	> 10 µM
O=C(O)c1ccc(NCc2cc(Br)ccc2O)cc1	resazurin	72 h	> 100 µM
Cc1sc2c(c1C)C(c1ccc(Cl)cc1)=N[C@@H](CC(=O)NCCCCNC(=O)COc1cccc3c1C(=O)N(C1CCC(=O)NC1=O)C3=O)c1nnc(C)n1-2 (some centres unmarked)	CCK-8	72 h	> 10 µM
Cc1ccc(NNc2nc3ccc(Br)cc3c(=O)n2-c2ccccc2)cc1	MTT	48 h	17.4 µM
COc1cccc(CNc2ccc(C(=O)O)cc2)c1OC	resazurin	72 h	> 100 µM
C[C@@H]1C[C@H]2[C@@H]3CCC4=CC(=O)C=C[C@]4(C)[C@@]3(F)[C@@H](O)C[C@]2(C)[C@@]1(O)C(=O)CO	MTT	48 h	348 µM
O=C(Nc1ccc(-c2ccc3ncn(Cc4ccccc4)c(=O)c3c2)cn1)c1ccco1	CCK-8	72 h	> 10 µM
COc1cc([C@@H]2c3cc4c(cc3[C@@H](O[C@@H]3O[C@@H]5CO[C@@H](C)O[C@H]5[C@H](O)[C@H]3O)[C@H]3COC(=O)[C@H]23)OCO4)cc(OC)c1O	MTT	48 h	14.3 µM
O=C(O)c1ccc(NCc2cccc(O)c2O)cc1	resazurin	72 h	90.7 µM
CCCC(C)C(=O)Nc1ccc(-c2ccc3ncn(CCC)c(=O)c3c2)cn1 (centres unmarked)	CCK-8	72 h	9.85 µM
CC1CCC(C(C)C)C(OC2=C(Cl)C(=O)c3ccccc3C2=O)C1 (centres unmarked)	MTT	24 h	> 50 µg/mL
O=C(N[C@@H](CSCc1nc2cc([N+](=O)[O-])ccc2[nH]1)C(=O)NO)c1ccccc1	MTT	48 h	< 500 µM
CCCC(=O)Nc1ccc(-c2ccc3ncn(Cc4ccc(C)cc4)c(=O)c3c2)cn1	CCK-8	72 h	> 10 µM
COc1cccc2c1C(=O)c1c(O)c3c(c(O)c1C2=O)C[C@@](O)(C(=O)CO)C[C@@H]3O[C@H]1C[C@H](N)[C@H](O)[C@H](C)O1	MTT		0.307 µM
OC1CCN(c2ccc(/C=N/NC(=S)NCc3ccc(Cl)cc3)cc2)CC1	MTT	24 h	1.46 µM
NS(=O)(=O)c1ccc(-n2nc(C(=O)NN3C(=O)CCC3=O)cc2-c2ccccc2)cc1	fluorescence	48 h	24 µM
CCCn1cnc2ccc(-c3ccc(NC(=O)CC)nc3)cc2c1=O	CCK-8	72 h	2.35 µM
NNc1nc2c(Cl)cc(Cl)cc2c(=O)n1-c1ccc(F)cc1	MTT	48 h	80 µM
COc1ccc(C(=O)Nc2nc3cc(-c4ccc5ncn(Cc6ccccc6)c(=O)c5c4)ccc3s2)cc1	MTT	72 h	> 20 µM
O=C(C=Cc1ccc(OCCCOc2ccc(C=CC(=O)c3cccs3)cc2)cc1)c1cccs1	MTT	48 h	92.4 µM
O=C(NCCc1ccccc1)Nc1nc2cc(-c3ccc4ncn(CCN5CCOCC5)c(=O)c4c3)ccc2s1	MTT	72 h	4.92 µM
OC1CCN(c2ccc(/C=N/NC(=S)Nc3ccccc3)cc2)CC1	MTT	24 h	3.77 µM
CC(C)[C@@H]1NC(=O)[C@@H](CCCNC(=N)N)NC(=O)[C@H]([C@@H](C)O)NC(=O)[C@@H](CCCN)NC(=O)[C@H](Cc2ccccc2)NC(=O)[C@@H](Cc2ccccc2)NC1=O	ATP luminescence	72 h	> 100 µM
CC#CCn1cnc2ccc(-c3ccc(NC(=O)CCCC)nc3)cc2c1=O	CCK-8	72 h	> 10 µM
O=C(Nc1ccc(Br)cc1)Nc1nc2cc(-c3ccc4ncn(Cc5ccccc5)c(=O)c4c3)ccc2s1	MTT	72 h	> 20 µM
